From ChEMBL document CHEMBL1123502, “Synthesis of [[(naphthalenylmethoxy)- and [[(quinolinylmethoxy)phenyl]amino]oxoalkanoic acid esters. A novel series of leukotriene D4 antagonists and 5-lipoxygenase inhibitors” (J Med Chem, 1986)

Columns and labels:
[1] = biological target: T1, Polyunsaturated fatty acid 5-lipoxygenase (Rattus norvegicus, UniProt P12527); experiment: Inhibition of rat polymorphonuclear leukocyte (PMN) 5-Lipoxygenase in vitro
T1 sequence (P12527 whole entry): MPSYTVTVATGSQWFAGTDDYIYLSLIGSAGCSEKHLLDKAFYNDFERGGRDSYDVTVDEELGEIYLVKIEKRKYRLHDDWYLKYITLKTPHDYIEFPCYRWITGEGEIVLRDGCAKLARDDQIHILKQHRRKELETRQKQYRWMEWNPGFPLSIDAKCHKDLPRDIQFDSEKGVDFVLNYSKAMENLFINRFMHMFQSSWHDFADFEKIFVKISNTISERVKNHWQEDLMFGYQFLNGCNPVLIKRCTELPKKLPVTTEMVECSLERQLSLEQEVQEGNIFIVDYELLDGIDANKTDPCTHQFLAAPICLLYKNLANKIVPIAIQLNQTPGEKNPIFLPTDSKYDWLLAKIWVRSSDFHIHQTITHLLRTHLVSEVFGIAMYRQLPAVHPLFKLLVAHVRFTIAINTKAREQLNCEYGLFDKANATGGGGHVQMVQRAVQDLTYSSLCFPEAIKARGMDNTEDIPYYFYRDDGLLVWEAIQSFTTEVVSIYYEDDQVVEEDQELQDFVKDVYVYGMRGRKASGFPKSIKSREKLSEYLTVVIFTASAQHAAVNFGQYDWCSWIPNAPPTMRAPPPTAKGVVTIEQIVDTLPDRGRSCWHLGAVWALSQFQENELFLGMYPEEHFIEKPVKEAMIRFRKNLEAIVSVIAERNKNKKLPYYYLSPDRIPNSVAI
Procedure, shortened: (§1)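 Peritoneal PMNs came from female Wistar rats 24 h after ip 6% glycogen. Cells at 2×10^7/mL in HBSS with Ca2+/Mg2+ and 10 mM L-cysteine were preincubated with drug or vehicle for 10 min at 37 °C. The reaction was stopped with ice-cold water and acidified to pH 3.5, and LO and CO products were ether-extracted. IC50 per metabolite came from nonlinear regression.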

[2] = test system: Cavia porcellus; experiment: Compound was evaluated in vivo for the percent inhibition of Ovalbumin-induced (OA) bronchospasm in guinea pig at dose of 50 mg/kg id; format: functional; conditions: route intraduodenal
Procedure, shortened: (§2)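 Male Hartley guinea pigs (350-600 g) were sensitized with ovalbumin (5 mg ip plus 5 mg sc) and used 3-5 weeks later. They were anesthetized with pentobarbital, ventilated, and given indomethacin (10 mg/kg iv, 9 min before challenge) and chlorpheniramine (1.0 mg/kg iv, 1 min later). Drug was given id (or as noted) 10 min before 1% aerosolized ovalbumin; controls received saline. Overflow volume at 1, 3 and 5 min was taken as % of maximal bronchoconstriction and converted to % inhibition.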

[3] = biological target: Cyclooxygenase (Rattus norvegicus) (UniProt P35355+Q63921); experiment: In vitro inhibition of rat polymorphonuclear leukocyte (PMN) Prostaglandin G/H synthase at 100 uM
[4] = In vivo inhibition of LTD4-induced bronchospasm in guinea pig at dose of 50 mg/kg; conditions: Cavia porcellus
[5] = test system: Cavia porcellus; experiment: Compound was evaluated in vivo for the percent inhibition of Ovalbumin-induced (OA) bronchospasm in guinea pig at dose of 10 mg/kg iv; format: functional; procedure, shortened: as §2
[6] = test system: Cavia porcellus; experiment: Compound was evaluated in vivo for the percent inhibition of LTD4-induced bronchospasm in guinea pig at dose of 10 mg/kg iv; format: functional
Procedure, shortened: (§3)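 Male guinea pigs (350-600 g) were anesthetized with pentobarbital sodium (50 mg/kg ip), cannulated and artificially ventilated, and spontaneous respiration arrested with pentobarbital (15 mg/kg iv). Indomethacin (10 mg/kg iv) was given 9 min before challenge. Drug was given id (or as noted) 10 min before iv LTD4 (0.3-1 μg/kg); controls received saline. Overflow volume at 1, 3 and 5 min was taken as % of maximal bronchoconstriction and converted to % inhibition versus control.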

[7] = biological target: T2, Polyunsaturated fatty acid 5-lipoxygenase (Rattus norvegicus) (UniProt P12527); experiment: In vitro inhibition of rat polymorphonuclear leukocyte (PMN) 5-Lipoxygenase at 100 uM
T2 sequence (whole entry): T1 sequence (P12527 whole entry)

[8] = test system: Cavia porcellus; experiment: Compound was evaluated in vivo for the percent inhibition of LTD4-induced bronchospasm in guinea pig at dose of 50 mg/kg id; format: functional; conditions: route intraduodenal; procedure, shortened: as §3
[9] = biological target: T3, Cyclooxygenase (Rattus norvegicus, UniProt P35355+Q63921); experiment: In vitro inhibition of rat polymorphonuclear leukocyte (PMN) Prostaglandin G/H synthase; format: protein assay; procedure, shortened: as §1
T3 sequence (P35355 whole entry): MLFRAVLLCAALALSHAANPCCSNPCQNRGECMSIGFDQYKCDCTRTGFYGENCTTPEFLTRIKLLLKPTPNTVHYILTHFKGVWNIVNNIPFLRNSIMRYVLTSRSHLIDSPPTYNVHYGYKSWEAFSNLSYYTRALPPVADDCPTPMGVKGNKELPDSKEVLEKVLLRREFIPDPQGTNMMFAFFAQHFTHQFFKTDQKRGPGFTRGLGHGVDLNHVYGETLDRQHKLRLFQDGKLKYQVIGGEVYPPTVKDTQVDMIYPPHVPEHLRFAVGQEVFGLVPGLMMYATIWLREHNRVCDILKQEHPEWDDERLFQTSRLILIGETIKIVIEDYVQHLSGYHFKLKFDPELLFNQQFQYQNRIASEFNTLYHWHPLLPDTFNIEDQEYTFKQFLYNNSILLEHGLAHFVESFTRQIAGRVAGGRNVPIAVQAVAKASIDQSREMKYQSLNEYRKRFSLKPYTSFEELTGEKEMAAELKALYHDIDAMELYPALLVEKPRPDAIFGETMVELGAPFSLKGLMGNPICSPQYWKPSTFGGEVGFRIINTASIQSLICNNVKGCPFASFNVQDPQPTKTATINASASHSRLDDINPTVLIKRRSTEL
T3 sequence (Q63921 whole entry): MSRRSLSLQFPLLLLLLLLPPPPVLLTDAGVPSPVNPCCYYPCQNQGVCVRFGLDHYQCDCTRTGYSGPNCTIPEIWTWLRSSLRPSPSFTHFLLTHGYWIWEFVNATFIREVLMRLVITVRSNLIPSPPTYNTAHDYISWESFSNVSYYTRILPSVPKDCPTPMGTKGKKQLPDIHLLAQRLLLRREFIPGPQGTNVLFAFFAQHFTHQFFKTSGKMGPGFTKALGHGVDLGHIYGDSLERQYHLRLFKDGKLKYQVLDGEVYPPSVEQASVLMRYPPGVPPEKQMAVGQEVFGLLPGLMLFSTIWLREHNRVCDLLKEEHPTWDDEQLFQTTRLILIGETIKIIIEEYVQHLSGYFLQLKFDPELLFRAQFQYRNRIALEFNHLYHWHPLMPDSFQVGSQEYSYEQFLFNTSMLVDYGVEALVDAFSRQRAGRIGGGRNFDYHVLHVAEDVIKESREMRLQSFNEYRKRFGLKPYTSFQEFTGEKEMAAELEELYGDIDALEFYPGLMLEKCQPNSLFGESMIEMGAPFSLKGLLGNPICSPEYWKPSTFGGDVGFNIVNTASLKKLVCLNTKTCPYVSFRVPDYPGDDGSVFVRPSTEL

[10] = species: Cavia porcellus; experiment: Compound was evaluated for its effect on LTD4-induced contraction of guinea pig trachea; format: functional
Procedure, shortened: (§4)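 Isolated guinea pig tracheal spiral strips were contracted with LTC4 or LTD4, with antagonist at 3×10^-6 M versus untreated control. Responses are expressed as percentage of the tissue's maximal response to carbachol (1 mM). Potency is given as -log of the agonist concentration (M) giving a half-maximal response. pKB = -log([B]/(dose ratio - 1)), where dose ratio = treated ED50 ÷ control ED50. Control vs treated compared by unpaired Student's t test.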

[11] = species: Cavia porcellus; experiment: Compound was evaluated for its effect on LTD4-induced contraction of guinea pig trachea; percentage of maximal response of tissue to carbachol; format: functional; procedure, shortened: as §4
[12] = species: Cavia porcellus; experiment: Compound was evaluated for its effect on LTC4-induced contraction of guinea pig trachea; percentage of maximal response of tissue to carbachol; format: functional; procedure, shortened: as §4
[13] = species: Cavia porcellus; experiment: Compound was evaluated for its effect on LTC4-induced contraction of guinea pig trachea; format: functional; procedure, shortened: as §4
[14] = test system: Cavia porcellus; experiment: Compound was evaluated in vivo for the percent inhibition of Ovalbumin-induced (OA) bronchospasm in guinea pig at dose of 100 mg/kg id; format: functional; conditions: route intraduodenal; procedure, shortened: as §2

Row | IC50 [1] | inhibition [3] | inhibition [4] | SMILES | further results
1 | 19 µM | < 50% | – | CCOC(=O)CC(=O)Nc1cccc(OCc2ccc3ccccc3n2)c1 | inhibition in vivo at 50 mg/kg [2]: 67%
2 | 6.9 µM | < 50% | -1% | COC(=O)C(=O)Nc1cccc(OCc2ccc3ccccc3c2)c1 | –
3 | 15.7 µM | – | – | O=C(O)CCC(=O)N(O)c1cccc(OCc2ccc3ccccc3c2)c1 | inhibition in vivo at 50 mg/kg [2]: -35%
4 | – | < 50% | – | CCCCCC(O)c1cccc(OCc2ccc3ccccc3n2)c1 (stereo not given) | –
5 | 3.2 µM | < 50% | – | COC(=O)CCC(=O)Nc1cccc(OCc2ccc3ccccc3c2)c1 | inhibition in vivo at 10 mg/kg [5]: 10%; inhibition in vivo at 10 mg/kg [6]: 54%
6 | 12.6 µM | < 50% | 95% | CCOC(=O)CCC(=O)Nc1cccc(OCc2ccc3ccccc3n2)c1 | inhibition in vivo at 50 mg/kg [2]: 6%
7 | – | < 50% | -6% | COC(=O)CCC(=O)Nc1cccc(OCc2ccc3ccccc3n2)c1C#N | inhibition [7]: < 50%
8 | 29.5 µM | < 50% | – | COC(=O)CCNC(=O)c1cccc(OCc2ccc3ccccc3c2)c1 | –
9 | 9.5 µM | < 50% | – | COC(=O)CC(=O)Nc1cccc(OCc2ccc3ccccc3c2)c1 | –
10 | 86.2 µM | < 50% | – | COC(=O)CCC(=O)Nc1ccccc1OCc1ccc2ccccc2c1 | –
11 | – | – | 12% | COC(=O)CCC(=O)Nc1ccc(OCc2ccc3ccccc3c2)cc1 | inhibition [7]: < 50%
12 | – | – | 66% | O=C(O)CCC(=O)Nc1cccc(OCc2ccc3ccccc3n2)c1 | inhibition [7]: < 50%; inhibition in vivo at 50 mg/kg [2]: -20%
13 | 35.2 µM | – | -3% | COC(=O)CCNC(=O)c1cccc(OCc2ccc3ccccc3n2)c1 | –
14 | – | – | – | COC(=O)CCC(=O)Nc1ccc(NC(=O)CCC(=O)OC)c(OCc2ccc3ccccc3n2)c1 | inhibition in vivo at 50 mg/kg [8]: 18%; inhibition [7]: < 50%
15 | – | – | 2% | O=C(O)CCNC(=O)c1cccc(COc2ccc3ccccc3c2)c1 | inhibition [7]: < 50%
16 | – | – | – | N#CCCNC(=O)c1cccc(OCc2ccc3ccccc3c2)c1 | inhibition [7]: < 50%
17 | 1.91 µM | < 50% | – | COC(=O)CCC(=O)Nc1cccc(COc2ccc3ccccc3c2)c1 | –
18 | 0.6 µM | – | – | COC(=O)CCC(=O)N(O)c1cccc(OCc2ccc3ccccc3c2)c1 | inhibition in vivo at 50 mg/kg [2]: 18%; IC50 [9]: 7.4 µM

Row | IC50 [1] | inhibition [3] | inhibition [4] | SMILES | further results
19 | 1.4 µM | – | 97% | COC(=O)CCC(=O)N(O)c1cccc(OCc2ccc3ccccc3n2)c1 | -Log ED50 [10]: 7.79; pKB [10]: 5.33; Max contractility [11]: 63%; inhibition in vivo at 50 mg/kg [2]: 76%; IC50 [9]: 40 µM; Max contractility [12]: 77%; -Log ED50 [13]: 7.5; pKB [13]: 5.35
20 | 26 µM | – | 29% | COC(=O)CCC(=O)Nc1cccc(Oc2ccc3ccccc3n2)c1 | inhibition in vivo at 50 mg/kg [2]: -55%
21 | 12.6 µM | – | 5% | COC(=O)CCCC(=O)Nc1cccc(OCc2ccc3ccccc3c2)c1 | –
22 | 0.86 µM | – | 5% | COC(=O)CCC(=O)N(O)c1cccc(COc2ccc3ccccc3c2)c1 | IC50 [9]: 6.1 µM
23 | – | – | -6% | COC(=O)CCC(=O)Nc1ccccc1OCc1ccc2ccccc2n1 | inhibition in vivo at 100 mg/kg [14]: 9%; inhibition [7]: < 50%
24 | 24.6 µM | < 50% | – | COC(=O)CC(=O)Nc1cccc(OCc2ccc3ccccc3n2)c1 | inhibition in vivo at 50 mg/kg [2]: 57%
25 | 2.6 µM | < 50% | -7% | COC(=O)CCC(=O)Nc1ccc(OCc2ccc3ccccc3n2)cc1 | –
26 | 10.4 µM | – | – | COC(=O)CCCC(=O)Nc1cccc(OCc2ccc3ccccc3n2)c1 | –
27 | – | – | – | COC(=O)CCC(=O)Nc1cccc(OCc2cccc3cccnc23)c1 | inhibition [7]: < 50%
28 | – | – | 10% | O=C(O)CCNC(=O)c1cccc(OCc2ccc3ccccc3c2)c1 | inhibition [7]: < 50%
29 | 28 µM | < 50% | 86% | COC(=O)CCC(=O)Nc1cccc(OCc2ccc3ccccc3n2)c1 | inhibition in vivo at 50 mg/kg [2]: 43%
30 | 14 µM | < 50% | 48% | COC(=O)CCC(=O)N(C)c1cccc(OCc2ccc3ccccc3n2)c1 | inhibition in vivo at 50 mg/kg [2]: 2%
31 | 60.5 µM | – | -6% | COC(=O)CCNC(=O)c1cccc(COc2ccc3ccccc3c2)c1 | –
32 | 7.6 µM | < 50% | 23% | COC(=O)CCC(=O)Nc1cc(OCc2ccc3ccccc3n2)ccc1C | –
33 | 15.5 µM | < 50% | – | COC(=O)CCC(=O)Nc1cccc(OCc2ccc3ccccc3n2)c1C | –
34 | 5.3 µM | < 50% | -2% | COC(=O)C(=O)Nc1cccc(OCc2ccc3ccccc3n2)c1 | –
35 | – | < 50% | -6.1% | COC(=O)CCC(=O)Nc1cccc(OCc2ccc3ccc(C)cc3n2)c1 | inhibition [7]: < 50%
